Measured values: ChEMBL document CHEMBL5715948, “Tubastatin, a selective histone deacetylase 6 inhibitor shows anti-inflammatory and anti-rheumatic effects” (Int Immunopharmacol, 2013)
Active and inactive are the calls of the source. No cut-off for these calls is given here.

Experiments:
[1] = tested on: THP-1; experiment: Inhibition of LPS-stimulated TNFalpha production in PMA-activated human THP-1 cells pre-incubated for 24 hrs before LPS-stimulation and measured after 4 hrs post LPS challenge by ELISA; type: functional, cell-based; settings: time 28.0 hrs
In short: (§1)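 THP-1 cells, 10,000/well, differentiated with 32 nM PMA for 24 h, medium replaced and rested 24 h, then compound 24 h before LPS: 10 ng/ml for 4 h (TNF-α) or 100 ng/ml for 8 h (IL-6). Conditioned medium assayed by human ELISA at 450 nm; mean ± SD, n = 3; IC50 from dose–response.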

[2] = tested on: THP-1; experiment: Inhibition of LPS-stimulated IL6 production in PMA-activated human THP-1 cells pre-incubated for 24 hrs before LPS-stimulation and measured after 8 hrs post LPS challenge by ELISA; type: functional, cell-based; settings: time 32.0 hrs; in short: as §1
[3] = tested on: THP-1; experiment: Cytotoxicity in human THP-1 cells at 100 to 100000 nM incubated for 24 hrs by SRB assay; type: toxicity, cell-based; settings: thp-1, 24 h, 100 µM, dose 100-100000 nM
In short: (§2)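 RAW 264.7 (DMEM) or THP-1 (RPMI-1640) cells, 10% FBS, seeded 10,000/well and exposed 24 h to compound in DMSO over 100–100000 nM. SRB staining, absorbance 530 nm; % survival relative to untreated cells, mean ± SD, n = 3.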

[4] = tested on: RAW264.7; experiment: Cytotoxicity in mouse RAW264.7 cells at 100 to 100000 nM incubated for 24 hrs by SRB assay; type: toxicity, cell-based; settings: raw264.7, 24 h, 100 µM, dose 100-100000 nM; in short: as §2
[5] = tested on: RAW264.7; experiment: Inhibition of LPS-stimulated NO production in mouse RAW264.7 cells pre-incubated for 24 hrs before LPS-stimulation and measured after 24 hrs post LPS challenge by Griess assay; type: functional, cell-based; settings: time 48.0 hrs
In short: (§3)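 RAW 264.7 cells (1 million) in 24-well plates, 24 h settle, compound 24 h, then LPS 100 ng/ml for 24 h. Medium nitrite measured with Griess reagent (1% sulfanilamide, 0.1% naphthylethylenediamine in 2.5% phosphoric acid), 10 min room temperature, absorbance 570 nm, quantified against sodium nitrite standard curve; mean ± SD, n = 3.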

[6] = tested on: RAW264.7; experiment: Inhibition of LPS-stimulated NO production in mouse RAW264.7 cells at 10 uM pre-incubated for 24 hrs before LPS-stimulation and measured after 24 hrs post LPS challenge by Griess assay; type: functional; settings: time 48 hrs; in short: as §3
[7] = tested on: Rattus norvegicus; experiment: Antiinflammatory activity in Wistar rat assessed as inhibition of FCA-induced paw inflammation at 30 mg/kg/day, ip for 5 days measured 2 hrs after FCA challenge relative to control; type: functional; settings: 120 h, time 5 day
In short: (§4)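 Male Wistar rats (200–225 g) randomized by paw volume, n = 6. Test agent i.p. daily for 5 days or reference oral on day 5; 1 h after dosing on day 5, 100 μg M. tuberculosis in 50 μl IFA injected sub-plantar into both hind paws. Paw volume plethysmometry at 2, 6, 24 h; % inhibition versus vehicle disease control.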

[8] = tested on: Rattus norvegicus; experiment: Antiinflammatory activity in Wistar rat assessed as inhibition of FCA-induced paw inflammation at 30 mg/kg/day, ip for 5 days and measured 6 hrs after FCA challenge relative to control; type: functional; settings: 120 h, time 5 day; in short: as §4
[9] = tested on: Rattus norvegicus; experiment: Antiinflammatory activity in Wistar rat assessed as inhibition of FCA-induced paw inflammation at 30 mg/kg/day, ip for 5 days and measured 24 hrs after FCA challenge relative to control; type: functional; settings: 120 h, time 5 day; in short: as §4
[10] = tested on: Mus musculus; experiment: (§5) Anti-rheumatic activity in DBA1 mouse semi-therapeutic collagen induced arthritis model assessed as inhibition of clinical arthritic scores at 30 mg/kg/day, ip QD dosed during day 21 to day 36 post immunization by hematoxylin and eosin staining based analysis; type: functional; settings: DBA1, 384 h, time 16 day
In short: (§6)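 Collagen-induced arthritis in female DBA1 mice: collagen II/CFA intradermal at tail base day 0, collagen/IFA boost day 21, LPS 50 μg i.p. day 28; once-daily dosing day 21 to 36, six per group. Arthritic clinical scores followed daily from day 28 to 37; mean ± SEM versus vehicle-treated disease control.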

[11] = tested on: Mus musculus; experiment: Anti-rheumatic activity in DBA1 mouse semi-therapeutic collagen induced arthritis model assessed as inhibition of IL6 level in paw tissues at 30 mg/kg/day, ip QD dosed during day 21 to day 36 post immunization by ELISA analysis; type: functional; settings: 384 h, time 16 day
In short: (§7)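 Female DBA1 mice (6–8 weeks) immunized intradermally at tail base on day 0 with bovine type II collagen in CFA, boosted day 21 with collagen in IFA, LPS 50 μg i.p. day 28; dosed day 21–36 (n = 6/group). Day 37 left paws frozen, pulverized in liquid nitrogen, homogenized in T-PER, spun 500 g 10 min 4 °C; supernatant IL-6 by ELISA, normalized per mg protein.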

[12] = tested on: Mus musculus; experiment: as §5, with “histopathological changes (cartilage erosion, synovial hyperplasia and inflammation)” for “clinical arthritic scores”; type: functional; settings: DBA1, 384 h, time 16 day
In short: (§8)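 Histopathology in collagen II/CFA-immunized DBA1 mice (day 21 boost, day 28 LPS i.p.), treated day 21–36, n = 6. Right fore and hind paws taken at sacrifice on day 37, paraffin-embedded, sectioned, H&E-stained and scored for cartilage erosion, synovial hyperplasia, pannus and cell infiltration.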

[13] = tested on: Mus musculus; experiment: Anti-rheumatic activity in DBA1 mouse semi-therapeutic collagen induced arthritis model assessed as mild cartilaginous change like proteoglycan loss at 30 mg/kg/day, ip QD dosed during day 21 to day 36 post immunization by Safranin O staining analysis; type: functional, organism-based; settings: time 16.0 day
In short: (§9)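 Right fore and hind paws from collagen-induced arthritic DBA1 mice (treated day 21–36, sacrificed day 37) paraffin-sectioned and stained with Safranin O to detect proteoglycan/glycosaminoglycan loss in articular cartilage.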

[14] = Toxicity in DBA1 mouse semi-therapeutic collagen induced arthritis model assessed as spleen weight at 30 mg/kg/day, ip QD dosed during day 21 to day 36 post immunization (reference value: 226.4 +/- 11.03 mg); type: organism-based; settings: in vivo, 384 h, time 16 day
[15] = Toxicity in DBA1 mouse semi-therapeutic collagen induced arthritis model assessed as thymus weight at 30 mg/kg/day, ip QD dosed during day 21 to day 36 post immunization (reference value: 12.20 +/- 1.5 mg); type: organism-based; settings: in vivo, 384 h, time 16 day
[16] = Toxicity in DBA1 mouse semi-therapeutic collagen induced arthritis model assessed as change in body weight at 30 mg/kg/day, ip QD dosed during day 21 to day 36 post immunization (reference value: -25.03 +/- 5.22%); type: organism-based; settings: in vivo, 384 h, time 16 day
[17] = tested on: Rattus norvegicus; experiment: Antiinflammatory activity in Wistar rat assessed as inhibition of FCA-induced paw inflammation at 1 mg/kg/day, po […] measured 2 hrs after FCA challenge relative to control; type: functional; in short: as §4
[18] = tested on: Rattus norvegicus; experiment: Antiinflammatory activity in Wistar rat assessed as inhibition of FCA-induced paw inflammation at 1 mg/kg/day, po […] measured 6 hrs after FCA challenge relative to control; type: functional; in short: as §4
[19] = tested on: Rattus norvegicus; experiment: Antiinflammatory activity in Wistar rat assessed as inhibition of FCA-induced paw inflammation at 1 mg/kg/day, […] measured 24 hrs after FCA challenge relative to control; type: functional; settings: route po; in short: as §4
[20] = tested on: Mus musculus; experiment: (§10) Anti-rheumatic activity in DBA1 mouse semi-therapeutic collagen induced arthritis model assessed as inhibition of clinical arthritic scores at 0.1 mg/kg/day, po QD dosed during day 21 to day 36 post immunization by hematoxylin and eosin staining based analysis; type: functional; settings: DBA1, 384 h, time 16 day; in short: as §6
[21] = tested on: Mus musculus; experiment: Anti-rheumatic activity in DBA1 mouse semi-therapeutic collagen induced arthritis model assessed as inhibition of IL6 level in paw tissues at 0.1 mg/kg/day, po QD dosed during day 21 to day 36 post immunization by ELISA analysis; type: functional; settings: 384 h, time 16 day; in short: as §7
[22] = tested on: Mus musculus; experiment: as §10, with “histopathological changes (cartilage erosion, synovial hyperplasia and inflammation)” for “clinical arthritic scores”; type: functional; settings: DBA1, 384 h, time 16 day; in short: as §8
[23] = tested on: Mus musculus; experiment: Anti-rheumatic activity in DBA1 mouse semi-therapeutic collagen induced arthritis model assessed as mild cartilaginous change like proteoglycan loss at 0.1 mg/kg/day, po QD dosed during day 21 to day 36 post immunization by Safranin O staining analysis; type: functional, organism-based; settings: time 16.0 day; in short: as §9
[24] = Toxicity in DBA1 mouse semi-therapeutic collagen induced arthritis model assessed as spleen weight at 0.1 mg/kg/day, po QD dosed during day 21 to day 36 post immunization (reference value: 226.4 +/- 11.03 mg); type: organism-based; settings: in vivo, 384 h, time 16 day
[25] = Toxicity in DBA1 mouse semi-therapeutic collagen induced arthritis model assessed as thymus weight at 0.1 mg/kg/day, po QD dosed during day 21 to day 36 post immunization (reference value: 12.20 +/- 1.5 mg); type: organism-based; settings: in vivo, 384 h, time 16 day
[26] = Toxicity in DBA1 mouse semi-therapeutic collagen induced arthritis model assessed as change in body weight at 0.1 mg/kg/day, po QD dosed during day 21 to day 36 post immunization (reference value: -25.03 +/- 5.22%); type: organism-based; settings: in vivo, 384 h, time 16 day

CN1CCc2c(c3ccccc3n2Cc2ccc(C(=O)NO)cc2)C1 [TUBASTATIN A]
inhibition [1]: Dose-Dependent Effect | inhibition [2]: Dose-Dependent Effect | Activity [3]: Non-Toxic | Activity [4]: Non-Toxic | inhibition [5]: Dose-Dependent Effect | inhibition at 10 µM [6]: 66% | inhibition in vivo at 30 mg/kg/day [7]: 71.9% | inhibition in vivo at 30 mg/kg/day [8]: 40.3% | inhibition in vivo at 30 mg/kg/day [9]: 38.6% | inhibition in vivo at 30 mg/kg/day [10]: 73% | inhibition in vivo at 30 mg/kg/day [11]: 59% | inhibition in vivo at 30 mg/kg/day [12]: 71% | Activity [13]: Active | Activity [14]: 182 mg | Activity [15]: 17.5 mg | Activity [16]: -1.07%

C[C@@H]1C[C@H]2[C@@H]3CCC4=CC(=O)C=C[C@]4(C)[C@@]3(F)[C@@H](O)C[C@]2(C)[C@@]1(O)C(=O)CO [DEXAMETHASONE]
inhibition at 10 µM [6]: 36% | inhibition in vivo at 1 mg/kg/day [17]: 65.4% | inhibition in vivo at 1 mg/kg/day [18]: 90.5% | inhibition in vivo at 1 mg/kg/day [19]: 49.5% | inhibition in vivo at 0.1 mg/kg/day [20]: 92% | inhibition in vivo at 0.1 mg/kg/day [21]: 66% | inhibition in vivo at 0.1 mg/kg/day [22]: 100% | Activity [23]: Active | Activity [24]: 52.5 mg | Activity [25]: 6.5 mg | Activity [26]: -13.9%
